Measurements reported in ChEMBL document CHEMBL1124791, “Structure-activity relationships of the lissoclinamides: cytotoxic cyclic peptides from the ascidian Lissoclinum patella” (J Med Chem, 1990).
Converted amounts (≈) assume the structure as drawn.

Assays:
[1] = Concentration required for 50% inhibition of growth by the compound in normal peripheral blood lymphocytes; type: functional, cell-based, Homo sapiens
Summary of the method: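 Human lymphocytes isolated from whole blood on Ficoll Paque, stimulated with PHA (1 μL/mL) for 72 h and plated at 1 × 10^5/mL. Compounds added over 100 to 0.1 μg/mL. Survival measured after 24 h by MTT colorimetric assay, with formazan dissolved in acidic 2-propanol and absorbance read at 540 nm.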

[2] = tested on: MRC5CV1; experiment: Concentration required for 50% inhibition of growth by the compound in SV-40 transformed fibroblasts (MRC5CV1); type: functional, cell-based; conditions: Homo sapiens
Summary of the method: (§1)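 Cells kept in RPMI 1640 with 10% fetal calf serum at 37 °C, 5% CO2, then plated at 1 × 10^4 per 100 μL and left overnight. Exposure to varying concentrations for 1 h, followed by 48 h incubation. MTT (5 mg/mL stock) added for 4 h at 37 °C and formazan dissolved in 0.08 M HCl/2-propanol. Absorbance read at 540 nm against 690 nm reference. Three experiments, eight assays per point.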

[3] = tested on: T-24; experiment: Concentration required for 50% inhibition of growth by the compound in transitional bladder carcinoma T24 cells; type: functional, cell-based, Homo sapiens; summary of the method: as §1
[4] = Homo sapiens, T-24, read-out: IC50

Compound	IC50 [1] [µg/mL]	IC50 [2] [µg/mL]	IC50 ([3]; t-24) [µg/mL]	IC50 [3, 4] [µg/mL]
CC(C)C1NC(=O)C2N=C(OC2C)C2CCCN2C(=O)C(Cc2ccccc2)NC(=O)c2csc(n2)C(Cc2ccccc2)NC(=O)C2CSC1=N2 (stereo in doubt; form 1)	8 (≈ 10.8 µM)	1 (≈ 1.35 µM)	6 (≈ 8.09 µM)	
CC(C)[C@@H]1NC(=O)[C@H]2N=C(O[C@@H]2C)[C@@H]2CCCN2C(=O)[C@H](Cc2ccccc2)NC(=O)[C@@H]2CSC(=N2)[C@H](Cc2ccccc2)NC(=O)[C@@H]2CSC1=N2	0.08 (≈ 0.108 µM)	0.04 (≈ 0.0538 µM)		0.06 (≈ 0.0806 µM)
CC(C)C1NC(=O)C2N=C(OC2C)C2CCCN2C(=O)C(Cc2ccccc2)NC(=O)c2csc(n2)C(Cc2ccccc2)NC(=O)c2csc1n2 (stereo not given)	20 (≈ 27 µM)	15 (≈ 20.3 µM)		10 (≈ 13.5 µM)
CC(C)C1NC(=O)C2N=C(OC2C)C2CCCN2C(=O)C(Cc2ccccc2)NC(=O)c2csc(n2)C(Cc2ccccc2)NC(=O)C2CSC1=N2 (stereo in doubt; form 2)			0.8 (≈ 1.08 µM)	
